Reference: ChEMBL document CHEMBL1153493, “The marine natural-derived inhibitors of glycogen synthase kinase-3beta phenylmethylene hydantoins: In vitro and in vivo activities and pharmacophore modeling” (Bioorg Med Chem, 2009)

Biological target: Glycogen synthase kinase-3 beta (Homo sapiens, UniProt P49841)
Assay: Inhibition of recombinant GSK3-beta by ELISA

Sequence of Glycogen synthase kinase-3 beta (P49841 whole entry): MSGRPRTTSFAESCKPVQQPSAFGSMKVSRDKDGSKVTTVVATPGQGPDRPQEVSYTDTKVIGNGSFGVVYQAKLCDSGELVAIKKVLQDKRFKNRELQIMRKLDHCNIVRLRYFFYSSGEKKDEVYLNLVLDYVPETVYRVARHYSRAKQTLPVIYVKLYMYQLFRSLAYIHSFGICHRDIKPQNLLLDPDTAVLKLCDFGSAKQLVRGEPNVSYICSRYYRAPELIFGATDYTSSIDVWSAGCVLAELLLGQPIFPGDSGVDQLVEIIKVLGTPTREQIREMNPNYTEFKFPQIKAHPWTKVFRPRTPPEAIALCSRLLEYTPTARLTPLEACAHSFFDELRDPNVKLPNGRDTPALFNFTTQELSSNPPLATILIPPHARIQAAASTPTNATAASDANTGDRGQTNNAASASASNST

IC50 [µM] | SMILES
6.9 | CSc1ccc(/C=C2\NC(=O)NC2=O)cc1
13.5 | O=C1NC(=O)/C(=C/c2ccc(-c3cccs3)cc2)N1
18.2 | O=C1NC(=O)/C(=C/c2ccc(Cl)cc2)N1
4.2 | CCN(CC)c1ccc(/C=C2\NC(=O)NC2=O)cc1
6.4 | O=C1NC(=O)/C(=C/c2ccc(-c3ccsc3)cc2)N1
7.8 | CCSc1ccc(/C=C2\NC(=O)NC2=O)cc1
13.7 | O=C1NC(=O)/C(=C/c2ccc(O)cc2)N1 [4-HYDROXYPHENYLMETHYLENE HYDANTOIN]

SMILES | IC50 [µM]
O[C@]12C=C(c3nccc4c3[nH]c3ccccc34)[C@@H]3CCN(CCCC/C=C\CC1)C[C@@]31C[C@@H]3/C=C\CCCCN3[C@H]12 [MANZAMINE A] | 12.3

Test system: Rattus norvegicus
Assay: Antihyperglycemic activity in ip dosed Sprague-Dawley rat assessed as increase liver glycogen
Assay type: functional, organism-based
Procedure, shortened: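 Female Sprague Dawley rats, six weeks old, about 200 g. Food and water removed 6 h before a single ip injection of 5, 15 or 25 mg/kg as the sodium salt in PBS pH 7.2, 0.5 mL/rat. PBS vehicle control, n=3 per group. Liver homogenized in 5% TCA, glycogen precipitated with ethanol, measured with anthrone at 620 nm. Mean ± SEM.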

SMILES | Activity
CCN(CC)c1ccc(/C=C2\NC(=O)NC2=O)cc1 | Dose-dependent effect
